{"source": "ChEMBL document CHEMBL4049421", "about": "“Design, Synthesis, and Pharmacological Characterization of N-(4-(2 (6,7-Dimethoxy-3,4-dihydroisoquinolin-2(1H)yl)ethyl)phenyl)quinazolin-4-amine Derivatives: Novel Inhibitors Reversing P-Glycoprotein-Mediated Multidrug Resistance” (J Med Chem, 2017)", "key": {"Rattus norvegicus [1]": {"test_system": "Rattus norvegicus", "assay": "AUC(0 to infinity) in Sprague-Dawley rat plasma at 5 mg/kg, iv measured after 24 hrs by LC-MS/MS analysis", "assay_type": "ADME, organism-based", "design": "dose 5 mg/kg, time infinity, route intravenous", "conditions": "in vivo", "how_it_was_run": "(§1)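 Male Sprague-Dawley rats, n = 3 per group, given drug in Tween-80/ethanol/saline (5:10:85, v/v) at 10 mg/kg p.o. or 5 mg/kg i.v. Retro-orbital blood was taken at 5 min to 24 h, and plasma separated at 900g. Samples were spiked with internal standard, methanol-precipitated and quantified by LC-MS/MS. F = (AUCpo/AUCiv)×(dose iv/dose po)×100%.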"}, "[2]": {"assay": "Bioavailability in Sprague-Dawley rat plasma at 5 mg/kg, iv measured after 24 hrs by LC-MS/MS analysis", "assay_type": "ADME, organism-based", "how_it_was_run": "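Bioavailability was calculated as (AUCpo/AUCiv)×(dose iv/dose po)×100% from male SD rats (n = 3) dosed 5 mg/kg i.v. or 10 mg/kg p.o. in Tween-80/ethanol/saline (5:10:85). Plasma sampled 5 min–24 h was analysed by LC-MS/MS.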"}, "Homo sapiens [3]": {"species_on_record": "Homo sapiens", "assay": "Inhibition of P-gp in human K562/A02 cells assessed as potentiation of doxorubicin-induced cytotoxicity at 1 uM preincubated for 24 hrs followed by compound washout for 24 hrs and subsequent doxorubicin addition measured after 48 hrs by MTT assay", "assay_type": "cell-based", "how_it_was_run": "(§2)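 K562/A02 cells (1×10^4 cells per well) were preincubated 24 h with modulator (1.0 μM or 5.0 μM) or PBS. Cells were washed 0 or 3 times with medium and held for 0, 6, 12 or 24 h. A DOX concentration series was then added for 48 h, and viability was read by MTT. Triplicate determinations.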"}, "Homo sapiens [4]": {"species_on_record": "Homo sapiens", "assay": "Inhibition of P-gp in human K562/A02 cells assessed as potentiation of doxorubicin-induced cytotoxicity by measuring fold reduction in doxorubicin IC50 at 1.0 uM after 48 hrs by MTT assay relative to doxorubicin alone", "assay_type": "cell-based", "how_it_was_run": "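K562/A02 cells (1×10^4 cells per well) were exposed to a DOX concentration series, alone or with modulator at 1.0 μM, for 48 h. Viability was read by MTT at 490 nm. Reversal fold = DOX IC50 without inhibitor / DOX IC50 with inhibitor, mean ± SD of three tests.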"}, "[5]": {"assay": "Oral bioavailability in Sprague-Dawley rat plasma at 10 mg/kg measured after 24 hrs by LC-MS/MS analysis", "assay_type": "ADME, organism-based", "how_it_was_run": "as §1"}, "[6]": {"assay": "Plasma clearance in Sprague-Dawley rat at 5 mg/kg, iv measured after 24 hrs by LC-MS/MS analysis", "assay_type": "ADME, organism-based", "how_it_was_run": "as §1"}, "Homo sapiens [7]": {"species_on_record": "Homo sapiens", "assay": "Inhibition of P-gp in human K562/A02 cells assessed as potentiation of doxorubicin-induced cytotoxicity at 1.0 uM preincubated for 24 hrs followed by doxorubicin addition measured after 48 hrs by MTT assay", "assay_type": "cell-based", "how_it_was_run": "as §2"}, "Homo sapiens [8]": {"species_on_record": "Homo sapiens", "assay": "Inhibition of ATPase activity in human P-gp membrane fraction at 0.5 uM in presence of ATP after 1 hr by luciferase […]", "assay_type": "cell membranes", "how_it_was_run": "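Human P-gp membrane fraction (~25 μg) was incubated with compound at 0.5, 5.0 or 50.0 μM in 0.5% DMSO, with a 100 μM sodium vanadate reference. Reaction was started with 5.0 mM MgATP, 1 h at 37 °C. Remaining ATP was read by luciferase luminescence after 20 min at room temperature, relative to vanadate. n = 3.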"}, "[9]": {"assay": "Cmax in Sprague-Dawley rat at 5 mg/kg, iv measured after 24 hrs by LC-MS/MS analysis", "assay_type": "ADME, organism-based", "design": "dose 5 mg/kg, route intravenous", "conditions": "in vivo", "how_it_was_run": "as §1"}, "[10]": {"assay": "Cytotoxicity against human K562 cells assessed as cell viability at 1.0 uM after 48 hrs by MTT assay (reference value: >99%)", "assay_type": "cell-based", "conditions": "read-out: Activity"}, "Homo sapiens [11]": {"species_on_record": "Homo sapiens", "assay": "Inhibition of P-gp in human K562/A02 cells assessed as potentiation of vinblastine-induced cytotoxicity at 1.0 uM after 48 hrs by MTT assay", "assay_type": "cell-based", "how_it_was_run": "(§3)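 K562/A02 cells were exposed for 48 h to DNR, PTX, VLB or CTX at 0, 0.313–20 μM, with or without modulator at 1.0 μM. Viability was measured by MTT at 490 nm, mean ± SD of three independent tests.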"}, "Homo sapiens [12]": {"species_on_record": "Homo sapiens", "assay": "Inhibition of P-gp in human K562/A02 cells assessed as potentiation of daunorubicin-induced cytotoxicity at 1.0 uM after 48 hrs by MTT assay", "assay_type": "cell-based", "how_it_was_run": "as §3"}, "Rattus norvegicus [13]": {"test_system": "Rattus norvegicus", "assay": "Effect on plasma concentration of doxorubicin in Sprague-Dawley rat at 5 mg/kg, iv co-administered with doxorubicin measured after 8 hrs by LC-MS/MS analysis", "assay_type": "ADME, organism-based", "conditions": "in vivo", "how_it_was_run": "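Male SD rats received DOX 10 mg/kg i.v. alone or with modulator 5 mg/kg i.v. Orbital blood was taken at 5 min to 8 h. Plasma DOX was measured by LC-MS/MS with DNR (0.5 μg/mL) as internal standard. Mean ± SD, n = 3.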"}, "HUVEC": {"test_system": "HUVEC", "assay": "Cytotoxicity against HUVEC assessed as reduction in cell viability after 48 hrs by MTT assay", "assay_type": "cell-based", "conditions": "Homo sapiens", "how_it_was_run": "(§4)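 MTT assay on HUVEC, K562 or K562/A02 cells seeded at 1×10^4 cells per well, using serial compound concentrations. Formazan was dissolved in DMSO and read at 490 nm. IC50 was obtained from log dose–response curves, mean ± SD of three independent tests.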"}, "K562/A02": {"test_system": "K562/A02", "assay": "Cytotoxicity against human K562/A02 cells assessed as suppression of cell viability after 48 hrs by MTT assay", "assay_type": "cell-based", "conditions": "K562/A02, 48 h", "how_it_was_run": "as §4"}}, "note": "pIC50: −log10 of the molar value. The source made the active and inactive calls. The rule behind the calls is not given here.", "data": [{"smiles": "COc1cc2c(cc1OC)CN(CCc1ccc(Nc3nc(-c4ccncc4)nc4ccccc34)cc1)CC2", "values": [{"measurement": "AUC", "setting": "Rattus norvegicus [1]", "result": 1750, "unit": "ng·h/mL"}, {"measurement": "bioavailability", "setting": "[2]", "result": 95.3, "unit": "%"}, {"measurement": "inhibition", "setting": "Homo sapiens [3]", "result": "Active"}, {"measurement": "fold change (FC)", "setting": "Homo sapiens [4]", "result": 30.9}, {"measurement": "bioavailability", "setting": "[5]", "result": 95.3, "unit": "%"}, {"measurement": "clearance", "setting": "[6]", "result": 47.8, "unit": "mL/min/kg"}, {"measurement": "inhibition", "setting": "Homo sapiens [7]", "result": "Active"}, {"measurement": "inhibition", "setting": "Homo sapiens [8]", "result": "Active"}, {"measurement": "Cmax", "setting": "[9]", "result": 570, "unit": "ng/mL"}, {"measurement": "viability at 48 h, 1 µM", "setting": "[10]", "result": 96.5, "unit": "%"}, {"measurement": "inhibition", "setting": "Homo sapiens [11]", "result": "Active"}, {"measurement": "inhibition", "setting": "Homo sapiens [12]", "result": "Active"}, {"measurement": "Activity", "setting": "Rattus norvegicus [13]", "result": "Non-Toxic"}, {"measurement": "pIC50", "setting": "HUVEC", "result": 4.13}, {"measurement": "pIC50", "setting": "K562/A02", "result": 4.89}]}]}
